Only some compounds are listed: those with a hit (about 1.8% of all), similar ones and a draw of the others.
NPY-Y1 antag: NPY-Y1 receptor antagonists, primary screen, cell-based; Neuropeptide Y receptor type 1 (Homo sapiens), P25929; HEK293-CNG Y1 cells, membrane potential fluorescence; NPY at EC95, then isoproterenol; actives 1% (n = 200,000); inhibition, % at 3.6 µM;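 active = inhibition above the campaign mean inhibition of all tested compounds plus 3 SD, cut at about 20% in these data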;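 also: 0% = DMSO wells given NPY plus isoproterenol and 100% = isoproterenol alone without NPY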
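Benchmarks – high control isoproterenol alone, low control NPY with isoproterenol · Material – HEK293 Y1/CNG channel cell line · Times – dye 3 h, compound 60 min room temperature, stimulation 45 min · Probe or stimulus – NPY (25 nM), isoproterenol (1 µM), Ro 20-1724 (25 µM) · Evaluation – % inhibition of NPY effect · Signal – fluorescence, membrane potential probe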
NPY-Y1 PAM-ag: NPY-Y1 receptor potentiators or agonists, primary screen, cell-based. NPY-Y1 expressing cells, potentiator/agonist activation. activation, % at 3.6 µM. actives 0.37% (n = 220,000). AID 1304, 2008; in the data active = activation above about 33%, passing the limit was not always enough;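 also: cells stimulated with NPY at EC10 then isoproterenol at EC100; 0% = low agonist plus stimulus and 100% = saturating agonist plus stimulus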
NPY Y2 blocker: NPY-Y2 receptor antagonists, primary screen, cell-based; Neuropeptide Y receptor type 2 (Homo sapiens), P49146; NPY-Y2 expressing cells, antagonist mode; inhibition, % at 2.7 µM; actives 0.99% (n = 140,000); AID 793, 2007;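 also: 0% = vehicle with agonist challenge and 100% = reference antagonist with challenge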
Target sequence (P49146 whole entry, looked up): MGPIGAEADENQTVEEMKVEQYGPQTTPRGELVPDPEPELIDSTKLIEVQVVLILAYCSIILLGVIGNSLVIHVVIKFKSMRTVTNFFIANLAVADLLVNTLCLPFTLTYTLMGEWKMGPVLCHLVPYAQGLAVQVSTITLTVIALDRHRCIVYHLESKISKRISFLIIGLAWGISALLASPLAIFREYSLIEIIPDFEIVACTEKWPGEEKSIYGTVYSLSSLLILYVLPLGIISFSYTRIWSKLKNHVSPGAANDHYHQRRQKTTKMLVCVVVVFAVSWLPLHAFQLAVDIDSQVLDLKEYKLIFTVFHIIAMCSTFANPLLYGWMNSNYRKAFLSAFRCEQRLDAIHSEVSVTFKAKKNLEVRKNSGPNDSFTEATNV
NPY2 pot ag: NPY-Y2 potentiators or agonists, primary screen, cell-based. actives 0.45% (n = 220,000). cells expressing NPY-Y2, potentiator/agonist read-out. Neuropeptide Y receptor type 2 (Homo sapiens), P49146. activation, % at 3.6 µM; in the data active = activation above about 27%;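 also: cells stimulated with NPY near EC25 plus isoproterenol at EC100; 0% = vehicle plus submaximal agonist and 100% = vehicle plus saturating agonist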
NPY-Y1 ant conf: NPY-Y1 receptor antagonists, retest of hits, confirmation, HEK293-CNG cells, membrane potential fluorescence, triplicate. shares compounds with NPY-Y1 antag. cAMP; NPY challenge against isoproterenol-raised cAMP. inhibition, % at 3.6 µM. actives 21% (n = 1,200). AID 1254, 2008; in the data active = inhibition above about 20%;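 also: 0% = vehicle with agonist plus stimulus and 100% = stimulus alone without agonist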
NPY-Y2 antag ct: NPY-Y2 receptor antagonists, selectivity check, confirmation, counter-screen for NPY-Y1 antagonist project, HEK293-CNG cells, membrane potential fluorescence, triplicate. shares compounds with NPY-Y1 antag. antagonism; cells given NPY, then isoproterenol. inhibition, % at 3.6 µM. actives 28% (n = 1,200);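 also: 0% = DMSO with agonist challenge and 100% = reference antagonist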
Starred values were filed as active, the others as inactive; · = no result shown. Rule as the data show it, unless noted: active = inhibition above about 17%; inactive = the rest.

SMILES	NPY-Y1 antag	NPY-Y1 PAM-ag	NPY Y2 blocker	NPY2 pot ag	NPY-Y1 ant conf	NPY-Y2 antag ct
COC(=O)C1C(=O)C2=C(CC1C)Nc1ccccc1NC2c1cccs1 (stereo not given)	-2	-5	·	2	·	·
COc1ccc(-c2cc(C(F)(F)F)nc(N3CCN(C)CC3)n2)cc1	25*	-46	13	-47	9	13
Fc1ccccc1CSc1nnc(-c2cnccn2)n1Cc1ccco1	0	-2	8	21	·	·
Cn1c(=O)cc(SCC(=O)NCCCN2CCN(c3ccccc3F)CC2)c2ccccc21	21*	-22	11	-4	6	2
Fc1ccccc1CSc1nnc(-c2cccnc2)o1	-1	-1	·	-3	·	·
CCc1ccc(N2C(=O)CC(NNc3nc4ccccc4s3)C2=O)cc1 (stereo not given)	9	-9	1	6	·	·
COc1ccc(C(=O)Nc2cccc(OC)c2)cc1	-1	-2	1	9	·	·
O=C(NC1CC2CCCC(C1)N2C(=S)NCCc1ccccc1)C1CC1 (stereo not given)	-3	5	·	-1	·	·
Cc1ccc(CNC(=O)c2ccc(NS(=O)(=O)c3c(C)noc3C)cc2)cc1	28*	-7	10	-3	11	10
CCCn1c(C)cc(C(=O)COC(=O)c2ccc[nH]c2=O)c1C	0	-10	4	1	·	·
N#Cc1c(NCCN)nc(-c2ccco2)c2c1CCCC2	44*	-108	22*	-59	·	·
COCCCNC(=S)N/N=C/c1ccc(OC)c(Br)c1	·	-11	·	-28	·	·
Cc1cccc(OCCNC(=O)c2ccc(Oc3ccc(C(F)(F)F)cc3[N+](=O)[O-])cc2)c1	22*	-41	9	-27	28*	15
O=C(NCCC1=CCCCC1)c1cc(-c2ccncc2)nc2ccccc12	27*	-81	·	-71	27*	23*
COc1ccccc1-n1c(SCC(=O)c2ccc(O)cc2O)nc2cc([N+](=O)[O-])ccc21	-4	9	0	5	·	·
CCN(CC)S(=O)(=O)c1cccc(-c2nnc(SCCOc3ccc(Cl)cc3)o2)c1	32*	-57	29*	-2	·	·
CCOC(=O)CC(NC(=O)C(CC)c1ccccc1)c1ccccc1Cl (stereo not given)	25*	-4	13	-3	17	6
Fc1cccc(Cc2noc(CN3CCN(C4CCc5ccccc5C4)CC3)n2)c1 (stereo not given)	24*	-15	·	-20	17	13
CC(=O)c1cc(CC=C(C)C)c(O)cc1O	-3	6	1	-8	·	·
Cc1cccc(C(=O)Nc2ccc(NC(=O)Cc3ccc(Cl)cc3)cc2)c1	6	-9	2	-1	·	·
Cc1ccc(Cl)cc1N1CCN(C(c2ccc(C#N)cc2)c2nnnn2C2CCCC2)CC1 (stereo not given)	27*	-12	14	-18	18	13
CNCc1cc(Cl)cc(OC)c1OC(C)C	24*	-5	·	-8	24*	10
CC(C)CCn1c(Oc2ccccc2Cl)nc2c1c(=O)n(C)c(=O)n2C	36*	-52	17	-26	7	8
C=CCN=C1SC(C)(C)C(=O)N1S(=O)(=O)c1ccc(C)cc1	-2	-2	·	-10	·	·
COCCNc1nc2nonc2nc1N(C)Cc1cccc2cnccc12	27*	1	·	-8	2	1
SMILES	NPY-Y1 antag	NPY-Y1 PAM-ag	NPY Y2 blocker	NPY2 pot ag	NPY-Y1 ant conf	NPY-Y2 antag ct
COc1ccccc1-n1cnc2cc(NCc3cccs3)ccc21	21*	1	10	-5	9	20*
Cc1cc2ccccn2c1C(=O)Nc1cccc(Cl)c1	9	-6	·	-10	·	·
Clc1cccc(OCCN2CCN(CCOc3cccc(Cl)c3)CC2)c1	21*	-5	11	-4	5	7
CCCCNCC(O)(c1ccc(Cl)cc1)c1ccc(Cl)cc1	26*	-11	·	-18	19	17*
CC(C)(C)n1nnnc1CN(Cc1cccnc1)Cc1ccccc1Cl	6	-13	5	-2	·	·
CCc1cccc(CC)c1NC(=O)COC(=O)C1(C)CC1(Cl)Cl (stereo not given)	29*	-4	·	-7	11	18*
O=C(NN=C1CCCCC1)c1ccccc1OCc1ccc(F)cc1	30*	-52	5	-44	-2	3
O=C(Nn1c(-c2ccncc2)nc2ccccc2c1=O)c1ccc([N+](=O)[O-])cc1Cl	-3	-7	·	4	·	·
COc1ccc(Br)cc1CN1CCCCCCC1	22*	-31	21*	-25	·	·
N#Cc1nc(COc2ccc(Cl)cc2Cl)oc1N1CCOCC1	8	-22	4	13	·	·
Clc1ccc(-c2nc(N3CCCCC3)nc3ccccc23)cc1	2	-10	3	-4	·	·
CCc1cccc(CC)c1NC(=O)CN1CC(C)SC1=NC1CCCCC1 (stereo not given)	34*	4	13	6	34*	17*
Cc1ccc(SCCC(=O)OCn2nnc3ccccc3c2=O)cc1	23*	-2	·	-14	14	15
N#Cc1nc(COc2ccc(Br)cc2)oc1N1CCCCCC1	11	-19	17	-19	·	·
O=C(CN(CCc1ccccc1)C(=O)c1csnn1)NC1CCCC1	-4	8	·	2	·	·
CCC(=O)Nc1c(C#N)c2nc3ccccc3nc2n1C1CCCCC1	6	-22	3	-4	·	·
COc1ccc(OCC(=O)N/N=C/C=C/c2ccccc2)cc1	23*	-15	9	-16	6	11
O=C(NCCCn1ccnc1)/C(=C\c1cccs1)NC(=O)c1ccco1	3	-4	3	17	·	·
CC(C)(CN1CCN(C(c2ccccc2)c2ccccc2)CC1)NS(=O)(=O)c1ccccc1	·	-10	·	-52	·	·
Cc1ccc(C(=O)c2cc([N+](=O)[O-])ccc2N2CCOCC2)cc1C	7	-3	3	-3	·	·
CCCCCCC(=O)Nc1c2c(nc3ccccc13)N(C)CC2	24*	-35	10	0	6	8
CCN1CCN(c2nc(-c3ccccc3)nc3ccccc23)CC1	21*	-36	5	1	10	6
Cc1ccc2nc3c(c(C(=O)O)c2c1)CCC3	22*	-38	8	-2	5	11
CC(=O)Nc1ccc(OCC(O)CNC2CCCC2)cc1 (stereo not given)	4	-5	1	-3	·	·
CCCCN1Cc2cc(C(=O)c3cc(F)ccc3O)cnc2NC1=O	22*	-33	3	-3	0	2
Cc1ccccc1Nc1scc(-c2ccc(Cl)cc2)[n+]1-c1ccccc1C	36*	-6	·	-4	9	11
